Assay results reported in PMC6714550 (Investigational new drugs, 2018).
Where two headings read alike, the source gives them in different places.

How the values were obtained:
[1] = Plasma pharmacokinetics, cycle 1; format: in vivo, human
Method in brief: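 Patients with advanced GIST took an oral pan-FGFR kinase inhibitor (test compound) once daily at escalating dose levels (25–125 mg), with a second oral tyrosine kinase inhibitor at 400 mg once daily, in 28-day cycles. Blood was sampled at prespecified cycle 1 timepoints. Plasma parent drug, partner drug and its active metabolite were measured by validated LC-MS/MS.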

[2] = test system: patients with imatinib refractory advanced GIST; test: Safety and tolerability, DLT and MTD; conditions: schedule A, in combination with 400mg of imatinib
advanced GIST = conditions: cited from earlier work
[3] = dose level −1 (BGJ398 50mg qd, imatinib 400mg qd), day 1, n=1
[4] = second and third line options in GIST

CCN1CCN(c2ccc(Nc3cc(N(C)C(=O)Nc4c(Cl)c(OC)cc(OC)c4Cl)ncn3)cc2)CC1 [BGJ398]
AUC (0–24h) ([1]; dose level 1 (BGJ398 75mg qd, imatinib 400mg qd), day 1, n=9, mean): 487 (32 – 1153) h x ng/mL | AUC (0–24h) ([1]; dose level 2 (BGJ398 100mg qd, imatinib 400mg qd), day 1, n=1): 309 h x ng/mL | AUC (0–24h) [1, 3]: 25 h x ng/mL | Tmax [1, 3]: 4 h | Tmax ([1]; human, plasma, oral): 5 h | maximum tolerated dose (dose level −1) [2]: 50 mg

Cc1ccc(NC(=O)c2ccc(CN3CCNCC3)cc2)cc1Nc1nccc(-c2cccnc2)n1 [CGP 74588]
Concentration of metabolite day 1 24hr ([1]; dose level 1 (BGJ398 75mg qd, imatinib 400mg qd), n=9, mean): 149 (56 – 395) ng/mL | Concentration of metabolite day 1 24hr ([1]; dose level 2 (BGJ398 100mg qd, imatinib 400mg qd), n=1): 1040 ng/mL | Concentration of metabolite day 1 24hr ([1]; dose level −1 (BGJ398 50mg qd, imatinib 400mg qd), n=3, mean): 54 (26 – 84) ng/mL | Concentration of metabolite day 1 24hr ([1]; dose level −2 (BGJ398 25mg qd, imatinib 400mg qd), n=3, mean): 131 (67 – 209) ng/mL

Cc1ccc(NC(=O)c2ccc(CN3CCN(C)CC3)cc2)cc1Nc1nccc(-c2cccnc2)n1 [imatinib]
objective response rate (advanced GIST; first-line, advanced GIST): approximately 50% | overall disease control rate (advanced GIST; first-line, advanced GIST): 80% | median progression free survival (advanced GIST; following initiation of imatinib therapy): 20–24 months | median PFS (advanced GIST; imatinib re-challenge): 1.8 months | median PFS, 95% CI (advanced GIST; imatinib re-challenge): 1.7–3.6 months

CNC(=O)c1cc(Oc2ccc(NC(=O)Nc3ccc(Cl)c(C(F)(F)F)c3)c(F)c2)ccn1 [regorafenib]
median PFS (advanced GIST; [4]): 4–6 months | response rate (advanced GIST; [4]): 4–7%

CCN(CC)CCNC(=O)c1c(C)[nH]c(/C=C2\C(=O)Nc3ccc(F)cc32)c1C [sunitinib]
median PFS (advanced GIST; [4]): 4–6 months | response rate (advanced GIST; [4]): 4–7%
